RGS4 pot: potentiators or activators of RGS4; HEK293 M3R/inducible RGS4, carbachol calcium flux Fluo4; hits give low values; B-score at 10 µM; actives 0.92% (n = 310,000);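 active = B-score of the integrated calcium signal more than 4 SD below the library mean, with starting fluorescence not abnormally high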;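 also: negative B-score means reduced calcium response which marks RGS4 activation or potentiation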
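Test system: HEK293 cells with stable M3R and inducible RGS4; also added: carbachol at ECmax as muscarinic agonist stimulus; schedule: dye loading 30 min 37 °C, buffer rest 30 min RT; technique: kinetic calcium fluorescence imaging with Fluo4-AM dye, 2 µM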
MrgX1 PAM: allosterically activates human MrgX1 receptor signaling | Q96LB2 | MrgX1-HEK293, Fluo-4 calcium flux, FDSS; hits give high values | B-score at 10 µM | actives 0.63% (n = 310,000) | AID 588675;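 active = plate-corrected calcium response at least 3 library SD above typical, normal starting fluorescence, not activating the receptor alone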;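 also: compound read alongside a low EC10 to EC30 dose of BAM8-22 agonist; peak minus trough fluorescence over baseline measured at the second addition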
Target sequence (Q96LB2 whole entry, looked up): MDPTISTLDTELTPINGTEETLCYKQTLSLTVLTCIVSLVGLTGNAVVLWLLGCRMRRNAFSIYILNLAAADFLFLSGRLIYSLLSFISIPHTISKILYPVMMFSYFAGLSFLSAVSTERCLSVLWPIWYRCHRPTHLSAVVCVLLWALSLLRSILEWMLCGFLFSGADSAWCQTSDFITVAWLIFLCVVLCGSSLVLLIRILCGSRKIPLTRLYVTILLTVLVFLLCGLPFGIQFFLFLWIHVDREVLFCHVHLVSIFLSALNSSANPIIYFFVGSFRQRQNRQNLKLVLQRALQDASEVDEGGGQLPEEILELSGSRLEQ
RGS4 block: human RGS4 inhibition; HEK293 M3R/RGS4 inducible, Fluo-4 calcium flux; hits give high values; triggered by carbachol at its EC20; B-score at 10 µM; AID 463165; actives 0.45% (n = 310,000);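 active = B-score, a plate-corrected calcium signal, over three deviations above library mean, with baseline fluorescence within five deviations of library mean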;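 also: RGS4 expression induced by doxycycline in cells with stable M3 receptor; B-score is computed from the integrated fluorescence ratio over baseline after carbachol; higher B-score means a larger calcium signal and so more RGS4 inhibition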
Target sequence (P49798 whole entry, looked up): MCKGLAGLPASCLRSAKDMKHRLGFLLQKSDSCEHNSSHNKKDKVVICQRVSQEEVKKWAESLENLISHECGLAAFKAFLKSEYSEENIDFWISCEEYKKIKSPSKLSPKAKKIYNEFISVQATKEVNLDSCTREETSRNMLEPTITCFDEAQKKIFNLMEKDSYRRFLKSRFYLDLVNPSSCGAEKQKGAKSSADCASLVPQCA
MrgX1 antagonist: human MrgX1 receptor antagonism, primary screen | Q96LB2 | MRGX1-HEK293 calcium flux, Fluo-4, BAM8-22 antagonism; hits give low values | B-score at 10 µM | actives 1.3% (n = 310,000);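 active = calcium-response B-score plate-corrected more than 3 library SD below zero, starting fluorescence within 5 deviations, no agonist response on first addition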;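 also: peak minus trough fluorescence over baseline after final BAM8-22 challenge near maximal dose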
MrgX1 agonist: human MrgX1 receptor agonism, primary screen; Q96LB2; actives 0.44% (n = 310,000); AID 588627; B-score at 10 µM; MrgX1-HEK293 cells, Fluo-4 calcium fluorescence, agonist mode; hits give high values;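 active = calcium response B-score plate-corrected fluorescence ratio at least 3 library SD, with starting fluorescence B-score inside 5 SD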
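Material: HEK293 cells stably expressing human MrgX1 receptor | Quantity: 15,000 cells per well | Times: Cells plated overnight, dye loaded 0.5 h 37 °C, 0.5 h room temperature | Measured by: Kinetic Fluo-4 NW fluorescence of intracellular calcium | Control set: Positive and negative controls per plate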
MrgX1 antag conf: human MrgX1 receptor antagonism, re-confirmation screen. shares compounds with MrgX1 antagonist. MrgX1-HEK293, BAM8-22 calcium flux, Fluo-4; hits give low values. remaining BAM8-22 calcium response % of control (hits give low values), % at 10 µM. actives 19% (n = 2,300);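 active = remaining agonist calcium response no higher than 100% minus 3 SD of agonist-only control wells, with starting fluorescence near control levels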;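 also: agonist BAM8-22 given at a near maximal EC90 to ECmax level; peak minus minimum fluorescence divided by baseline after agonist addition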
HEK293 Ca flux: counter-screen for MrgX1 antagonists: effect in parental HEK293 cells. shares compounds with MrgX1 antagonist. Fluo-4 calcium fluorescence, FDSS. fluorescence ratio F(max-min)/F0 at 10 µM. actives 2% (n = 4,000). AID 624111;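 active = duplicate-averaged calcium fluorescence ratio at least three times the standard deviation of buffer wells, a nonspecific response in parental cells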
HEK293 Ca counter: activity in parental HEK293 cells without MrgX1. shares compounds with MrgX1 antagonist. parental HEK293 calcium flux, Fluo-4 fluorescence ratio; hits give high values. fluorescence ratio F(max-min)/F0 at 10 µM. actives 0.4% (n = 4,000);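 active = calcium fluorescence ratio, averaged over duplicates, at least 3 SD of the buffer-well ratio, meaning a nonspecific response in receptor-free cells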;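 also: untransfected parental HEK293 lacking MrgX1 used as counterscreen for MrgX1 allosteric activators; fluorescence change taken during the second addition on a kinetic imager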
HEK293 Ca cntr2: activity in parental HEK293 cells lacking MrgX1 receptor; shares compounds with MrgX1 antagonist; Fluo-4 calcium fluorescence (FDSS); hits give high values; fluorescence ratio F(max-min)/F0 at 10 µM; actives 8.7% (n = 4,000); AID 624115;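 active = calcium fluorescence ratio at least three times the spread of buffer wells, meaning a non-specific response in parental cells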
Numbers stand for hits; i = inactive; nt = no result shown. Sampled rows, rich in hits. Any-hit rate of the full collection: about 3.5%.

SMILES	RGS4 pot	MrgX1 PAM	RGS4 block	MrgX1 antagonist	MrgX1 agonist	MrgX1 antag conf	HEK293 Ca flux	HEK293 Ca counter	HEK293 Ca cntr2
Oc1ccc(C2C=C(c3ccc(F)cc3)Nc3ncnn32)cc1 (stereo unspecified)	i	nt	i	nt	nt	nt	nt	nt	nt
Cc1nn(CCO)c2nc(-c3cccs3)cc(C(F)(F)F)c12	i	i	i	-9.49	i	i	i	i	i
O=[N+]([O-])c1ccc(N(CC(O)CN2CCCCC2)S(=O)(=O)c2ccccc2)cc1 (stereo unspecified)	i	i	i	i	i	nt	nt	nt	nt
Cc1nc2ccc(NC(=O)Cc3ccc4c(c3)OCCO4)cc2s1	i	i	i	-6.8	i	i	i	i	i
NC(=O)c1csc(-c2ccncc2)n1	i	i	i	-5.6	i	i	i	i	i
Cc1cc(N2CCOCC2)n2ncc(-c3ccccc3)c2n1	i	i	i	i	i	nt	nt	nt	nt
Cc1ccc(Nc2nc(NCCO)c3ccccc3n2)cc1C	i	i	i	-6.15	i	77.7%	i	i	i
CCOC(=O)C1=C(CSc2nc3c(cc2C#N)CN(C)CC3)OC(N)=C(C#N)C1c1ccc(F)cc1 (stereo unspecified)	i	i	i	-5.39	i	i	i	i	i
CSc1cccc(NC(=S)N(CCC(C)C)C2CCN(C(C)C)CC2)c1	i	i	i	-6.29	i	i	i	i	i
O=C(Nc1ccc(Cl)cc1)Nc1cc([N+](=O)[O-])ccc1F	i	i	i	i	i	nt	nt	nt	nt
CCn1ccc(C(=O)Nc2ncc(C)s2)n1	i	i	i	-5.4	i	i	i	i	i
COc1ccc(C(=O)N/N=C/c2sc(N3CCOCC3)nc2-c2ccccc2)cc1OC	i	i	i	i	i	nt	nt	nt	nt
COC(=O)[C@@]1(Cc2ccc(F)cc2)[C@H]2c3cc(C(=O)N(C)C)n(Cc4ccc(OC)c(OC)c4)c3C[C@H]2CN1C(=O)c1ccccc1	i	i	i	i	i	nt	nt	nt	nt
COc1cc(/C=C2\SC(N3CCc4ccccc4C3)=NC2=O)cc(OC)c1OC	i	i	i	i	i	nt	nt	nt	nt
Cc1cccc(N(Cc2ccccc2)C(=O)Cc2ccc(S(=O)(=O)N3CCOCC3)s2)c1	i	i	i	i	i	nt	nt	nt	nt
Cc1cc(C)c(C)c(S(=O)(=O)NCCCN2CCCC2=O)c1C	i	i	i	-5.44	i	i	i	i	i
CC(C)c1ccc(C(CC(=O)O)NC(=O)c2cccs2)cc1 (stereo unspecified)	i	i	i	i	i	nt	nt	nt	nt
C/C(=N/NC(=O)CC1N=C(Cc2ccccc2)NNC1=O)c1cccnc1 (stereo unspecified)	i	i	i	i	i	nt	nt	nt	nt
Cc1ccc(N2C(=O)CC(Sc3nc(C)cc(C)n3)C2=O)cc1 (stereo unspecified)	i	i	i	i	i	nt	nt	nt	nt
Cc1ccc(NC(=O)COC(=O)C2CCC2)cc1S(=O)(=O)N1CCCCC1	i	i	i	-5.38	i	84.1%	i	i	i
O=C(CN1C(=O)C2C3c4ccccc4C(c4ccccc43)C2C1=O)N1CCOCC1 (stereo unspecified)	i	i	i	-5.2	i	i	i	i	i
Cc1occc1C(=O)N/N=C/c1cccs1	i	i	i	-10	i	83%	i	i	i
CCOC(=O)C1=C(CC)Nc2ccccc2N=C1NC(=O)c1ccc(S(=O)(=O)N2CCCC2)cc1	i	i	i	i	i	nt	nt	nt	nt
CCc1ccc(S(=O)(=O)Nc2c(C)n(C)n(-c3ccccc3)c2=O)cc1	i	i	i	i	i	nt	nt	nt	nt
COc1cc(C)c(S(=O)(=O)NC2CC(C)(C)NC(C)(C)C2)cc1C	i	i	i	-8.3	i	i	i	i	i
SMILES	RGS4 pot	MrgX1 PAM	RGS4 block	MrgX1 antagonist	MrgX1 agonist	MrgX1 antag conf	HEK293 Ca flux	HEK293 Ca counter	HEK293 Ca cntr2
O=S(=O)(Cc1cc(NCc2ccccc2)nc(-c2ccccn2)n1)c1ccccc1	i	i	i	-5.65	i	85.6%	i	i	i
CN(C(=O)COC(=O)c1cc(S(=O)(=O)N2CCOCC2)ccc1Cl)C1CCS(=O)(=O)C1 (stereo unspecified)	i	i	i	i	i	nt	nt	nt	nt
COc1cc(/C=C2/C(=N)N3C=CSC3=NC2=O)ccc1OCCCOc1ccccc1C	i	i	i	i	i	nt	nt	nt	nt
OCC[C@@H]1C[C@@H](O)[C@H](O)[C@@]2(CCc3ccccc3CO2)O1	i	i	i	-5	i	i	i	i	i
CCC(C)Sc1nc2c(cnn2-c2ccc(C)cc2)c(=O)[nH]1 (stereo unspecified)	i	i	i	i	i	nt	nt	nt	nt
CN(C)C/C=C(\c1ccc(Br)cc1)c1cccnc1	nt	i	nt	-4.92	i	i	i	i	i
COc1ccc(N2CC(O)=C(c3nc(-c4ccc(F)cc4)cs3)C2=N)cc1Cl	i	i	i	i	i	nt	nt	nt	nt
Cn1ccnc1SCC(=O)Nc1ccc(Br)cc1C(F)(F)F	i	i	i	-5.87	i	i	i	i	i
Cc1cc(NCCO)c2ccccc2n1	i	i	i	-4.64	i	i	i	i	i
CCC(=O)Nc1ccc(S(=O)(=O)N2CCc3ccccc32)cc1	i	i	i	i	i	nt	nt	nt	nt
COc1ccccc1Oc1ncnc2sccc12	i	i	i	i	i	nt	nt	nt	nt
O=C(O)CCCC(=O)Nc1ccccc1C(=O)N1CCCC1	i	i	i	-5.5	i	i	i	i	i
CCc1cc(-c2[nH]ncc2-c2ccc3c(c2)OCO3)c(O)cc1O	i	i	i	i	i	nt	nt	nt	nt
OCCCNc1cc(-c2ccnc(Nc3cccc(Cl)c3)n2)ccn1	i	i	i	-4.9	i	60%	i	i	i
COc1ccc(N2CC(O)=C(c3nc(-c4ccc(F)cc4)cs3)C2=N)cc1OC	i	i	i	-6.75	i	i	i	i	i
N#Cc1cc(-c2ccccc2)nnc1Sc1ccccc1	i	i	i	-4.88	i	79.4%	i	i	i
CC(=O)Nc1ccc(NC(=O)C(C)OC(=O)CN(C)S(=O)(=O)c2ccc(Cl)cc2)cc1 (stereo unspecified)	i	i	i	-6.08	i	i	i	i	i
O=C(CN1C(=O)C2CC=CCC2C1=O)OCC(=O)c1ccc(Cl)c([N+](=O)[O-])c1 (stereo unspecified)	i	i	i	i	i	nt	nt	nt	nt
Cc1cc(C)n(-c2ccc(C(=O)Oc3ccc4c(c3)OCO4)cc2)n1	i	i	i	-6.7	i	i	i	i	i
CC1CN(S(=O)(=O)c2cccc(C(=O)OC(C)C(=O)NC3CCCCC3C)c2)CC(C)O1 (stereo unspecified)	i	i	i	i	i	nt	nt	nt	nt
O=C(Nc1ccc(Cl)c(C(F)(F)F)c1)N1CCCC(O)C1 (stereo unspecified)	i	i	i	-6.2	i	i	i	i	i

Screening data (PubChem)
